Experimental findings from paper PMC12928844 (Nature, 2025) are described below.

Assay [1] relates to NSD2 and H3K36me2 levels in cell lines. Kind of assay: Western blot after KRASi treatment. It is filed as cell-based. The conditions noted are these: 100 nM sotorasib, 1 day. (In general: Immunoblotting shows a protein as a band on a membrane.)
Assay [2] relates to K^cPC PDAC tumours. Nature of the assay: Autochthonous K^cPC PDAC mouse model treatment study. It is filed as in vivo. The conditions noted are these: 2 weeks of treatment, 10 mg kg−1 daily. In outline: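 C57BL/6;129S1 mixed-background mice of both sexes, with littermates as controls. Control and monotherapy groups went through the same procedure but received vehicle. The survival end point was set by overall health criteria scoring, and health status and weight were checked daily.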

The test system of assay [3] is K^c/cP LUAD tumours. Nature of the assay: K^c/cP LUAD mouse model treatment study. Type of assay: in vivo. Particulars: at humane end point; about 100 nodules per mouse at start.
The test system of assay [4] is K^c/cP LUAD tumour cells. Nature of the assay: scRNA-seq tumour fitness score of K^c/cP tumours. It is filed as in vivo, mouse. Particulars: 3 weeks of treatment. The gist of the method:
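KC/CP lung tumour-bearing mice (mixed C57BL/6;129S1, both sexes, littermate controls) received test compound at 100 mg kg−1 once daily i.p. in 40% (2-hydroxypropyl)-β-cyclodextrin, or vehicle. Tumour cells were filtered through 70 μm strainers, given ACK red-cell lysis, washed and counted for scRNA-seq. Malignant cells were called by inferCNV against normal mouse lung alveolar cells.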

In the case of `C=CC(=O)N1CCN(c2nc(=O)n(-c3c(C)ccnc3C(C)C)c3nc(-c4c(O)cccc4F)c(F)cc23)[C@@H](C)C1` [KRASi, sotorasib], the “levels of NSD2 or H3K36me2 (western)” value in assay [1] was “does not impact”. The “ERK1/2 phosphorylation in PDAC tumour lysates (western)” value in assay [2] was “blocked ERK1 and ERK2 (ERK1/2) phosphorylation”. Besides, the “individual tumours (nodules) eliminated” value in assay [3] is reported as ~75%. In addition, the “tumour fitness score (scRNA-seq)” value in assay [4] is “decreased score”.
